Experiments:
[1] = Inhibition of [3H]Leu-enkephalin binding to Dipeptidyl aminopeptidase (DAP); parameters: species or system Rattus norvegicus
Outline: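 Membrane-bound DAP partially purified from rat brain. […] IC50 by log probit analysis of five inhibitor concentrations, mean ± SEM of four independent experiments.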

Neprilysin = biological target: T1, Neprilysin (Oryctolagus cuniculus, UniProt P08049); experiment: Inhibition of [3H]Ala2-Leu-enkephalin binding to Neutral endopeptidase (NEP)
T1 sequence (P08049 whole entry): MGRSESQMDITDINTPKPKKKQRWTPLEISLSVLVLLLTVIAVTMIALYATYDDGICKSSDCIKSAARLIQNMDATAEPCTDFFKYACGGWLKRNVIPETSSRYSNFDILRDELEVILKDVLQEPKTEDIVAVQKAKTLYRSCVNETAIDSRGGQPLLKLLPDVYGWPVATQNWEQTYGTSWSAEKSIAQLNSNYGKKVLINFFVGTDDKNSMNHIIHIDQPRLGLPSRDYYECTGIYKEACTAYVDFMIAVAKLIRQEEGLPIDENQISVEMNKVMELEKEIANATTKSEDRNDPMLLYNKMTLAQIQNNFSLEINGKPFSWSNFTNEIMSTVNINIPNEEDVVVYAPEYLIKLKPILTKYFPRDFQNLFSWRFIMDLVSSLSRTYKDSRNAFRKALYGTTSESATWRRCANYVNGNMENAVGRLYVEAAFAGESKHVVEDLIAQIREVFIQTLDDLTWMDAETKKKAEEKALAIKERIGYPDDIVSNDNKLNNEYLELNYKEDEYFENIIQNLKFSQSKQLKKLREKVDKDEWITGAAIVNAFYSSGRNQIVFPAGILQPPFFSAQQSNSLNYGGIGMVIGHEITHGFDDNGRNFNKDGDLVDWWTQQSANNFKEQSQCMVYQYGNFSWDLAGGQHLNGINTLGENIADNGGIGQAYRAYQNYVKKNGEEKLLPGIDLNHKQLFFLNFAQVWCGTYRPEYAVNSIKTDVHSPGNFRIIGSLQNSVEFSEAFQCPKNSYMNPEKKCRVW
Outline: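 NEP purified to homogeneity from rabbit kidney (single 94 kD band on SDS-PAGE), 1 pmol/100 μL final. Enzyme preincubated 15 min at 25 °C with or without increasing inhibitor in 50 mM Tris-HCl pH 7.0. [3H]D-Ala2-Leu-enkephalin then added at 20 nM final and the reaction stopped after 30 min with HCl. IC50 from log probit analysis of five inhibitor concentrations, mean ± SEM of four independent experiments.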

[2] = Inhibition of [3H]Leu-enkephalin binding to aminopeptidase; parameters: species or system Sus scrofa
Outline: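 Uses commercial purified pig kidney aminopeptidase N without further purification. Enzyme preincubated 15 min at 25 °C with inhibitor in 50 mM Tris-HCl pH 7.0. [3H]Leu-enkephalin then added at 10 nM final (Km 50 μM) and the reaction stopped with HCl. IC50 by log probit analysis of five inhibitor concentrations, mean ± SEM of four independent experiments.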

Structure (SMILES): O=C(O)CC(=O)N[C@H](Cc1ccccc1)C(=O)NO
- IC50 [1]: ~32000 nM
- IC50 (Neprilysin): 3350 nM
- IC50 [2]: ~20000 nM

Structure (SMILES): O=C(O)CC(=O)N[C@H](CC(=O)NO)Cc1ccccc1
- IC50 [1]: 450 nM
- IC50 (Neprilysin): 2.5 nM
- IC50 [2]: 150000 nM

Structure (SMILES): CN(O)C(=O)[C@@H](Cc1ccccc1)NC(=O)CC(=O)O
- IC50 (Neprilysin): 6070 nM

Structure (SMILES): CN(O)C(=O)C[C@@H](Cc1ccccc1)NC(=O)CC(=O)O
- IC50 (Neprilysin): 1730 nM
- IC50 [2]: > 100000 nM

Structure (SMILES): O=C(O)CC(=O)N[C@@H](CC(=O)NO)Cc1ccccc1
- IC50 [1]: 140 nM
- IC50 (Neprilysin): 0.5 nM
- IC50 [2]: 2000 nM

Structure (SMILES): O=C(O)CC(=O)N[C@@H](Cc1ccccc1)C(=O)NO
- IC50 [1]: 2000 nM
- IC50 (Neprilysin): 2500 nM
- IC50 [2]: 400000 nM

Structure (SMILES): CC(C(=O)O)C(=O)NC(CC(=O)NO)Cc1ccccc1 (stereo unspecified)
- IC50 [1]: 17.5 nM
- IC50 (Neprilysin): 1.6 nM
- IC50 [2]: 8600 nM

Structure (SMILES): O=C(CC(Cc1ccccc1)NC(=O)C(Cc1ccccc1)C(=O)O)NO (stereo unspecified)
- IC50 [1]: 32.5 nM
- IC50 (Neprilysin): 3.7 nM
- IC50 [2]: 6200 nM

Structure (SMILES): O=C(O)CNC(=O)C(CC(=O)NO)Cc1ccccc1 (racemic)
- IC50 [1]: 21 nM
- IC50 [2]: 2000 nM

Structure (SMILES): O=C(O)CNC(=O)C(Cc1ccccc1)C(=O)NO (racemic)
- IC50 [1]: 35000 nM
- IC50 [2]: 100000 nM

Structure (SMILES): O=C(CC(Cc1ccccc1)C(=O)NC(Cc1ccccc1)C(=O)O)NO (racemic)
- IC50 (Neprilysin): 2.5 nM
- IC50 [2]: 130 nM

Structure (SMILES): C[C@H](NC(=O)[C@@H](CC(=O)NO)Cc1ccccc1)C(=O)O (racemic) [KELATORPHAN]
- IC50 [1]: 0.9 nM
- IC50 (Neprilysin): 1.7 nM
- IC50 [2]: 380 nM

Structure (SMILES): CC(C(=O)O)C(=O)NC(Cc1ccccc1)C(=O)NO (stereo in doubt; 8)
- IC50 [1]: 2700 nM
- IC50 (Neprilysin): 945 nM
- IC50 [2]: 6100 nM

Structure (SMILES): CC(C(=O)O)C(=O)NC(Cc1ccccc1)C(=O)NO (stereo in doubt; 9)
- IC50 [1]: 71 nM
- IC50 (Neprilysin): 320 nM
- IC50 [2]: ~100000 nM

Reference: ChEMBL document CHEMBL1124208, “Retro-inverso concept applied to the complete inhibitors of enkephalin-degrading enzymes” (J Med Chem, 1988)
